Assays:
[1] = biological target: Human immunodeficiency virus type 1 reverse transcriptase (Human immunodeficiency virus 1, UniProt Q72547); assay: Inhibition of human immunodeficiency virus-1 reverse transcriptase associated RNase H activity using 18-nucleotide 3,-fluorescein-labeled RNA substrate by fluorescence resonance energy transfer assay
How it was run: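 Inhibition of HIV RT-associated RNase H activity was measured by a previously described method, with β-thujaplicinol as positive control and IC50 as the readout.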

[2] = system: Human immunodeficiency virus 1; assay: Antiviral activity against HIV1 infected in human H9 cells assessed as protection against virus-induced cytopathic effect by tetrazolium reduction based colorimetric technique; type: functional, organism-based
How it was run: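 HIV cytopathicity assay run by a previously reported protocol. Compounds tested at up to 50 μM, with dideoxycytidine as positive control.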

CEM-SS = assay: Cytotoxicity against human CEM-SS cells assessed as cell growth inhibition; type: cell-based
How it was run: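 CEM-SS cells were exposed to compounds at concentrations up to 50 μM, and cytotoxicity was scored as cell growth inhibition.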

| Structure (SMILES) | IC50 [1] | EC50 ([2]; h9) | IC50 (CEM-SS) | EC50 ([2]; Human immunodeficiency virus 1, H9, read-out: EC50) |
| --- | --- | --- | --- | --- |
| C=C(C)[C@@H]1CCc2cc(O[C@@H]3O[C@H](COC(=O)CC(C)(O)CC(=O)O)[C@@H](O)[C@H](O)[C@H]3O)c(=O)cc(C)c2C1 (stereo partly specified) | 34 µM | Not Active | > 50 µM |  |
| Cc1cc(=O)c(O[C@@H]2O[C@H](COC(=O)CC(C)(O)CC(=O)O)[C@@H](O)[C@H](O)[C@H]2O)cc2c1C[C@H](C(C)(C)O)CC2 (stereo partly specified) | > 50 µM | Not Active | > 50 µM |  |
| CC(C)c1ccc(O)c(=O)c(O)c1 [BETA-THUJAPLICINOL] | 0.26 µM | Not Active | 2.3 µM |  |
| Nc1ccn([C@H]2CC[C@@H](CO)O2)c(=O)n1 [ZALCITABINE] |  |  | 61 µM | 0.079 µM |

— ChEMBL document CHEMBL3425428, “Sesquiterpenoid tropolone glycosides from Liriosma ovata” (J Nat Prod, 2015)
